CHOP inh: inhibitors of CHOP induction in ER stress response; CHO-K1 CHOP-promoter luciferase, tunicamycin-induced, 15-18 h; inhibition, % at 10 µM; hit rate 3.8% among 220,000;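 active = compounds that reduced the stress-induced luciferase reporter signal by more than about 70% of percent inhibition, limit read from the data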
NR3A LBD binder: modulates the human NR3A ligand-binding domain; NR3A LBD differential scanning fluorimetry, Tm shift; 0% = protein alone, 100% = glycine-bound protein; Tm shift relative to glycine control, % at 25 µM; hit rate 2.5% among 340,000; AID 1259313;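 active = melting temperature shift of at least 10% of the positive control shift, at one fixed dose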
UPR XBP1 act: adaptive UPR (XBP1) activation; CHO-XBP1 luciferase reporter, IRE1-XBP1 UPR activation, luminescence; percent of tunicamycin response, DMSO as zero; activation, % at 20 µM; hit rate 0.33% among 330,000; AID 463104;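 active = versus positive control, 20 µM dose yields 30% or more activation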
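Test system: CHO-XBP1 luciferase reporter cells | Buffer or medium: Serum-containing F12 medium, 10% FBS | Schedule: 6 h compound exposure at 37 °C, 5% CO2 | Detection: Steady-Glo luciferase glow luminescence, 10 min after reagent addition | Read-out basis: Activation, % of tunicamycin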
MPTP inh: inhibitors of mitochondrial permeability transition pore; inhibition, % at 10 µM; hit rate 1.4% among 360,000; isolated mouse mitochondria, Ca2+ swelling absorbance, 30 min;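 active = inhibition of 50% or more, scaled per plate between neutral and stimulator controls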
UPR CHOP act: apoptotic UPR (CHOP) activation. CHO-CHOP luciferase reporter, luminescence; percent of tunicamycin response over DMSO baseline. activation, % at 10 µM. hit rate 0.34% among 330,000;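 active = at 10 µM dose, activation of 40% or more, normalized to positive control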
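assay system = CHO CHOP reporter cells | amount = 500 CHO-CHOP cells per well | buffer or medium = F12 with 10% FBS | incubation = 16-18 h cell attachment, then 6 h compound exposure, 37 °C | detection = luminescence read with Steady-Glo | read-out = percent activation relative to tunicamycin control | controls = tunicamycin high control, DMSO low control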
aDG glyco act: increases alpha dystroglycan glycosylation | Pro5-aDG cells, alpha-DG glycosylation AlphaScreen (IIH6); 0% Pro5, 100% B10-LARGE cell signal | activation, % at 10 µM | hit rate 0.22% among 360,000 | AID 624168;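 active = activation of at least 8% versus controls, or a plate z-score of at least 8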;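 also: Pro5 are CHO cells carrying HIG-tagged alpha-DG that lacks glycosylation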
Numbers stand for hits; - = inactive; . = no result shown. This is a sample that favours compounds with a hit; in the whole collection about 5.6% have one here.

SMILES	CHOP inh	NR3A LBD binder	UPR XBP1 act	MPTP inh	UPR CHOP act	aDG glyco act
O=C(NC1CCCC1)C(c1ccc(F)cc1)N(C(=O)c1csnn1)C1CC1 (stereo not given)	.	-	-	-	-	-
COc1ccc2c(=O)c(-c3cnn(-c4ccccc4)c3)c(C)oc2c1	-	-	-	-	-	-
Nc1ccc(-c2nc3ccc(-c4nc5ccccc5o4)cc3[nH]2)cc1	-	18	-	-	-	-
O=C(Nc1nc(-c2ccccc2)cs1)c1ccc(N2CCOCC2)c([N+](=O)[O-])c1	79	-	-	-	-	-
CCOC(=O)C1=C(c2ccccc2)NC(SCC(=O)Nc2cccc(C)c2)=C(C#N)C1c1ccco1 (stereo not given)	99	-	-	-	-	-
CCn1c2ccc(OC)cc2c2nc3ccccc3nc21	-	-	-	.	-	.
CC(=O)c1nn(-c2cccc(Br)c2)cc1C(=O)c1ccc(C)cc1	-	-	-	-	-	-
CC1=Nc2ccccc2/C1=C/c1c(N)n2c(S(=O)(=O)CC(C)C)nsc2nc1=O	-	16	.	-	.	-
CCCCCC1CC(CC(=O)O)C(=O)O1 (stereo not given)	-	-	-	-	-	-
O=C(Nc1ccc(Nc2ccccc2)cc1)Nc1ccccc1Cl	-	18	-	-	-	-
CCN(CCNc1ccc(Cl)cc1[N+](=O)[O-])C(=O)c1cc([N+](=O)[O-])c(N(C)C)cc1OC	-	15.7	-	-	-	-
O=C(Nc1cccnc1)c1cc(Br)c(Br)s1	.	-	-	-	-	-
c1ccc2nc(-c3nc4ccccc4o3)ccc2c1	71	-	-	-	-	-
O=C1/C(=C/Nc2ccc3c(c2)OCO3)CCc2ccccc21	77	-	-	-	-	-
N#Cc1c(N2CCN(C(=O)c3ccccc3)CC2)nc(-c2ccccc2)c2c1CCCC2	72	-	-	-	-	-
CCOc1ccc2nc(NC(=O)c3ccc(S(=O)(=O)N4CCOCC4)cc3)sc2c1	-	29.3	-	-	-	-
CSc1nc2c(c(-c3ccc(O)cc3)c1C#N)CCC2	86	-	-	-	-	-
O=C(Nc1sc2c(c1C(=O)NC1CC1)CCCCCC2)c1ccco1	96	-	-	-	-	-
CC(C)C(=O)Nc1ccc(NC(=O)c2ccc(COc3ccccc3)cc2)cc1	.	16.3	-	-	-	-
Clc1ccc(OCc2nc(-c3ccccn3)no2)c(Br)c1	72	-	-	-	-	-
Oc1nc(Nc2ccccc2)sc1/C=C1\C=Nc2ccccc21	-	27	-	-	-	-
COc1ccc(NC(=O)CSc2nnnn2C)cc1	-	-	-	-	-	-
CCc1ccc(CN(C)C(=O)CCc2nnc(CCc3cccc(OC)c3)o2)nc1	-	-	-	-	-	-
CO/N=C(\Cn1ncc(NC2CCCCC2)c(Br)c1=O)c1ccc(Cl)cc1	84	-	-	-	-	-
Cn1c(N/N=C2\CCCc3ccccc32)nc2c1c(=O)n(Cc1ccc(F)cc1)c(=O)n2C	83	-	.	-	.	-
SMILES	CHOP inh	NR3A LBD binder	UPR XBP1 act	MPTP inh	UPR CHOP act	aDG glyco act
COc1ccccc1CNC(=O)C(NC(=O)c1ccccc1C)C(C)C (stereo not given)	-	-	-	-	-	-
O=C(N/N=C/c1ccc(Br)cc1)c1ccc(Br)o1	-	19	-	-	-	-
O=C(Cn1cnc2c(nnn2Cc2ccc(Cl)cc2)c1=O)c1ccccc1	-	-	-	-	-	-
Fc1ccc(-c2csc(Nc3ccccn3)n2)cc1	.	-	-	-	-	-
OCCNCc1c(OCc2ccc(Cl)cc2)ccc2ccccc12	.	-	-	-	-	-
Cn1c(=O)[nH]c(=O)c2c1nc(NCc1ccccc1)n2CC(O)c1ccccc1 (stereo not given)	-	11.0	-	-	-	-
CCCNC(=O)C1(C)CCCN(Cc2ccc(Oc3ccccc3)cc2)C1 (stereo not given)	.	.	.	-	.	-
CSc1ccc(CNC(=O)C(C)n2nc(C)c3c(C)n(-c4ccccc4)nc3c2=O)cc1 (stereo not given)	.	-	-	-	-	-
CCn1c(O)c(/C=C2\C=Nc3ccccc32)sc1=O	-	-	-	-	-	-
Cc1ccc(-c2nnn(CC(=O)N3CCCc4ccccc43)n2)cc1	84	-	-	-	-	-
Cc1ccc(NC(=S)Nc2cccc(-c3n[nH]c(=S)o3)c2)cc1	-	-	-	-	-	-
Cc1nc2cc(C(F)(F)F)ccc2n1CCNc1nc(-c2ccc([N+](=O)[O-])c(Cl)c2)cs1	.	25	-	-	-	-
CCN(c1ccccc1)S(=O)(=O)c1ccc(C(=O)Nc2cccc(NC(C)=O)c2)cc1	.	-	-	-	-	-
C[C@@H]1CN([C@H](C)CO)C(=O)CCCn2cc(nn2)CO[C@H]1CN(C)C(=O)Nc1cccc(C(F)(F)F)c1	.	.	.	-	.	-
c1ccc(-c2nc(-c3ccncc3)no2)cc1	-	-	-	-	-	-
O=C(Nc1ccc(OCc2ccccc2)cc1)c1cccc([N+](=O)[O-])c1	-	27	-	-	-	-
Cc1cccc[n+]1CC(=O)N1c2ccccc2Sc2ccccc21	-	-	-	-	-	-
CC(C)C(=O)N1CCC1(C)C(=O)Nc1ccc2[nH]ccc2c1 (stereo not given)	.	.	.	-	.	-
C/C(=N/Nc1ccnc2cc(Cl)ccc12)c1ccc(N)cc1	.	-	-	-	-	-
O=C(Cc1cccc2ccccc12)Nc1ccc(-c2cc3ccccc3oc2=O)cc1	81	-	-	-	-	-
OC(CN(c1ccccc1)c1ccccc1)Cn1cnc2ccccc21 (stereo not given)	92.2	-	-	-	-	-
O=C(NCCc1ccc(Cl)cc1)c1cccc(NC2=NC3CS(=O)(=O)CC3S2)c1 (stereo not given)	.	-	-	-	-	-
Cc1ccc(C)c(S(=O)(=O)N2CCC3(CC2)OCCN3S(=O)(=O)c2cccs2)c1	.	-	-	-	-	-
O=C(/C=C/c1ccccc1)Nn1c(-c2cccs2)nc2ccccc2c1=O	-	-	-	-	-	-
CCOC(=O)Cc1cn(C(=O)OC(C)(C)C)c2ccccc12	.	-	-	-	-	-
C/C(=N\Nc1ccc(C(F)(F)F)cc1[N+](=O)[O-])C1CC1	-	14	-	-	-	-
CCOC(=O)C1=C(c2ccccc2)NC(SCC(=O)Nc2ccccc2C)=C(C#N)C1c1ccco1 (stereo not given)	-	-	-	-	-	-
COC(=O)CSc1ncnc2c1cnn2Cc1ccccc1	-	-	-	-	-	-
COc1ccccc1C(=O)COC(=O)C1(C)CC1(Cl)Cl (stereo not given)	.	-	-	-	-	-

High-throughput results (PubChem)
